Laboratory results: article PMC2582146 (Biochemistry, 2008)
No end group written: not given here.

What was measured:
full-length CAL = full-length CAL (Homo sapiens, UniProt Q9HD26); experiment: Fluorescence polarization direct binding, full-length CAL; conditions: 30 nM reporter titrated with full-length CAL
How it was run: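 Direct titration: full-length CAL pre-incubated 10–30 min at room temperature in FP buffer (storage buffer 25 mM Tris pH 8.5, 150 mM NaCl, 0.02% NaN3, 0.1 mM ATP, plus 0.1 mg/mL bovine IgG, 0.5 mM Thesit) containing fluorescent peptide. Serially diluted into the same buffer, then 10 min incubation and 15 min equilibration at 24 °C. Polarization read at ex 485/em 525 nm.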

CAL PDZ domain (CALP) [1] = target: T1, CAL PDZ domain (CALP) (Homo sapiens, UniProt Q9HD26); experiment: Fluorescence polarization competition binding, CALP with F*C-GBG4_10 reporter
CAL PDZ domain (CALP) [2] = target: T1, CAL PDZ domain (CALP); experiment: Fluorescence polarization competition binding, CALP with F*C-SSR5_10 reporter
How it was run: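 Competition FP using fluorescein-5-maleimide-labelled Cys-peptide reporter in FP buffer: storage buffer (25 mM Tris pH 8.5, 150 mM NaCl, 0.02% NaN3, 0.1 mM TCEP or 1 mM DTT) plus 0.1 mg/mL bovine IgG and 0.5 mM Thesit. Unlabelled Cys-peptides titrated into reporter–protein mix, 15 min at 24 °C. Ex 485/em 525 nm. Ki fit with free protein from exact cubic solution, using known reporter Kd.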

[3] = target: T2, NHERF1 PDZ1 domain (N1P1) (Homo sapiens, UniProt O14745); experiment: Fluorescence polarization direct binding, NHERF1 PDZ1; conditions: titration with increasing N1P1
T2 sequence (O14745 1-139): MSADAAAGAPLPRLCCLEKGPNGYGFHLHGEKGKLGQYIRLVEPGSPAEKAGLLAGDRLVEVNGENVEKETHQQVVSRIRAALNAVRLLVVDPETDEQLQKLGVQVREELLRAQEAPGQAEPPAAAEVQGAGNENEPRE

[4] = target: T3, NHERF1 PDZ2 domain (N1P2) (Homo sapiens, UniProt O14745); experiment: Fluorescence polarization direct binding, NHERF1 PDZ2; conditions: titration with increasing N1P2
T3 sequence (O14745 132-299): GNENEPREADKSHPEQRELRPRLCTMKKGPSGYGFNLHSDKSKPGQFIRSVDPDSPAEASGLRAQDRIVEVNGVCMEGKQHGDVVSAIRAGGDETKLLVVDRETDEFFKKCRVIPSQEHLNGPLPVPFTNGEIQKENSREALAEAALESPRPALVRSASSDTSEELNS

CC(C)C[C@H](NC(=O)[C@H](CCCNC(=N)N)NC(=O)[C@@H](NC(=O)[C@H](CC(=O)O)NC(=O)[C@H](CCC(N)=O)NC(=O)[C@@H](NC(=O)[C@H](CCC(=O)O)NC(=O)[C@H](CCC(=O)O)NC(=O)[C@H](CCC(=O)O)NC(=O)[C@@H](NC(=O)c1ccc2c(c1)C(=O)OC21c2ccc(O)cc2Oc2cc(O)ccc21)[C@@H](C)O)C(C)C)[C@@H](C)O)C(=O)O [F*-CFTR10]
interaction in FP titration (full-length CAL): too weak to be fit

CREKKFFSTIL [C-GBG4_10]
Ki (CAL PDZ domain (CALP) [1]): 109 ± 12 µM
Ki (CAL PDZ domain (CALP) [2]): 63 ± 15 µM

F*C-SCR6: fluorescent reporter peptide with a scrambled sequence (C(fluorescein‑5‑maleimide)QVTLDR)
FP shift of reporter [3]: neither domain caused an FP shift
FP shift of reporter [4]: neither domain caused an FP shift
